Values after ≈ are worked out from the molar mass of the structure shown.
Columns and labels:
[1] = test system: Mycobacterium tuberculosis; assay: Antitubercular activity against Mycobacterium tuberculosis H37Rv ATCC 27294 after 28 days by agar dilution method; assay type: functional; conditions: H37Rv ATCC 27294, 672 h
In short: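 Twofold serial dilutions incorporated into Middlebrook 7H11 agar with OADC, final 25–0.78 μg/mL. Inoculum from fresh 7H11/OADC slants, 1 mg/mL wet weight in 0.05% Tween 80 saline diluted 10⁻² (~10⁷ cfu/mL); 5 μL spotted per tube.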

SK-N-SH = assay: Cytotoxicity against human SK-N-SH cells after 48 hrs after MTT assay; assay type: cell-based
In short: (§1)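 Cells grown in DMEM with 10% FBS, 37 °C, 5% CO₂. Seeded in 96-well plates and preincubated 24 h before compound, tested at 1, 10, 100, 1000 μM in triplicate wells, 48 h continuous exposure. MTT (10 μL of 5%) added for 60 min, stain eluted with DMSO, absorbance read at 560 nm. IC50 from dose–response curves versus control; mean ± SD of three experiments.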

A549 = assay: Cytotoxicity against human A549 cells after 48 hrs after MTT assay; assay type: cell-based; conditions: A549, 48 h; in short: as §1
HeLa = assay: Cytotoxicity against human HeLa cells after 48 hrs after MTT assay; assay type: cell-based; in short: as §1
DU-145 = assay: Cytotoxicity against human DU145 cells after 48 hrs after MTT assay; assay type: cell-based; conditions: DU-145, 48 h
In short: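 Cells kept in MEM with nonessential amino acids, 1 mM sodium pyruvate, bovine insulin, 10% FBS. Seeded in 96-well plates and preincubated 24 h, then exposed 48 h to 1, 10, 100, 1000 μM in triplicate wells. MTT (10 μL of 5%) for 60 min, DMSO elution, absorbance read at 560 nm. IC50 versus control absorbance; mean ± SD of three experiments.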

[2] = test system: Mycobacterium tuberculosis; assay: Ratio of pyrazinamide MIC to compound MIC against Mycobacterium tuberculosis H37Rv ATCC 27294; assay type: functional
[3] = test system: Mycobacterium tuberculosis; assay: Ratio of ethambutol MIC to compound MIC against Mycobacterium tuberculosis H37Rv ATCC 27294; assay type: functional
[4] = Selectivity index ratio of IC50 for human HeLa cells to MIC for Mycobacterium tuberculosis H37Rv ATCC 27294; assay type: functional
[5] = Selectivity index ratio of IC50 for human DU145 cells to MIC for Mycobacterium tuberculosis H37Rv ATCC 27294; assay type: functional, DU-145
[6] = Selectivity index ratio of IC50 for human SK-N-SH cells to MIC for Mycobacterium tuberculosis H37Rv ATCC 27294; assay type: functional
[7] = Selectivity index ratio of IC50 for human A549 cells to MIC for Mycobacterium tuberculosis H37Rv ATCC 27294; assay type: functional

Row | Compound | MIC [1] [µM] | IC50 (SK-N-SH) [µM] | IC50 (A549) [µM] | IC50 (HeLa) [µM] | IC50 (DU-145) [µM] | other results
1 | CC(c1ccc2c(c1)c1ccccc1n2C)n1cc(-c2ccccc2)nn1 (stereo unspecified) | 71 (≈ 25 µg/mL) |  |  |  |  | 
2 | CCCc1cn(C(C)c2ccc3c(c2)c2ccccc2n3C)nn1 (stereo unspecified) | 78 (≈ 24.8 µg/mL) |  |  |  |  | 
3 | CCCCc1cn(C(C)c2ccc3c(c2)c2ccccc2n3C)nn1 (stereo unspecified) | 75.3 (≈ 25 µg/mL) |  |  |  |  | 
4 | CCCCCCc1cn(C(C)c2ccc3c(c2)c2ccccc2n3C)nn1 (stereo unspecified) | 70 (≈ 25.2 µg/mL) |  |  |  |  | 
5 | CC(c1ccc2c(c1)c1ccccc1n2C)n1cc(CO)nn1 (stereo unspecified) | 81.7 (≈ 25 µg/mL) |  |  |  |  | 
6 | CC(c1ccc2c(c1)c1ccccc1n2C)n1cc(COCc2ccccc2)nn1 (stereo unspecified) | 63.1 (≈ 25 µg/mL) |  |  |  |  | 
7 | CC(c1ccc2c(c1)c1ccccc1n2C)n1cc(-c2ccccc2[N+](=O)[O-])nn1 (stereo unspecified) | 31.5 (≈ 12.5 µg/mL) |  |  |  |  | 
8 | CC(c1ccc2c(c1)c1ccccc1n2C)n1cc(-c2ccc(C(C)(C)C)cc2)nn1 (stereo unspecified) | 30.6 (≈ 12.5 µg/mL) |  |  |  |  | 
9 | CC(c1ccc2oc3ccccc3c2c1)n1cc(-c2ccccc2)nn1 (stereo unspecified) | 18.4 (≈ 6.24 µg/mL) |  |  |  |  | 
10 | CCCc1cn(C(C)c2ccc3oc4ccccc4c3c2)nn1 (stereo unspecified) | 41 (≈ 12.5 µg/mL) |  |  |  |  | 
11 | CCCCc1cn(C(C)c2ccc3oc4ccccc4c3c2)nn1 (stereo unspecified) | 39.2 (≈ 12.5 µg/mL) |  |  |  |  | 
12 | CCCCCCc1cn(C(C)c2ccc3oc4ccccc4c3c2)nn1 (stereo unspecified) | 18 (≈ 6.25 µg/mL) |  |  |  |  | 
13 | CC(c1ccc2oc3ccccc3c2c1)n1cc(CO)nn1 (stereo unspecified) | 85.3 (≈ 25 µg/mL) |  |  |  |  | 
14 | CC(c1ccc2oc3ccccc3c2c1)n1cc(COCc2ccccc2)nn1 (stereo unspecified) | 65.2 (≈ 25 µg/mL) |  |  |  |  | 
15 | CC(c1ccc2oc3ccccc3c2c1)n1cc(-c2ccccc2[N+](=O)[O-])nn1 (stereo unspecified) | 16.3 (≈ 6.27 µg/mL) |  |  |  |  | 
16 | CC(c1ccc2oc3ccccc3c2c1)n1cc(-c2ccc(C(C)(C)C)cc2)nn1 (stereo unspecified) | 15.8 (≈ 6.25 µg/mL) |  |  |  |  | 
17 | CC(c1ccc2sc3ccccc3c2c1)n1cc(-c2ccccc2)nn1 (stereo unspecified) | 4.4 (≈ 1.56 µg/mL) | 291 | 444 | 329 | 90 | 
18 | CCCc1cn(C(C)c2ccc3sc4ccccc4c3c2)nn1 (stereo unspecified) | 9.75 (≈ 3.13 µg/mL) | 93 | 68 | 87 | 96 | 
19 | CCCCc1cn(C(C)c2ccc3sc4ccccc4c3c2)nn1 (stereo unspecified) | 4.66 (≈ 1.56 µg/mL) | 101 | 80 | 62 | 107 | 
20 | CCCCCCc1cn(C(C)c2ccc3sc4ccccc4c3c2)nn1 (stereo unspecified) | 4.3 (≈ 1.56 µg/mL) |  |  |  |  | 

Row | Compound | MIC [1] [µM] | IC50 (SK-N-SH) [µM] | IC50 (A549) [µM] | IC50 (HeLa) [µM] | IC50 (DU-145) [µM] | other results
21 | CC(c1ccc2sc3ccccc3c2c1)n1cc(CO)nn1 (stereo unspecified) | 20.2 (≈ 6.25 µg/mL) |  |  |  |  | 
22 | CC(c1ccc2sc3ccccc3c2c1)n1cc(COCc2ccccc2)nn1 (stereo unspecified) | 7.84 (≈ 3.13 µg/mL) | 103 | 189 | 438 | 225 | 
23 | CC(c1ccc2sc3ccccc3c2c1)n1cc(-c2ccccc2[N+](=O)[O-])nn1 (stereo unspecified) | 3.9 (≈ 1.56 µg/mL) | 386 | 190 | 136 | 126 | 
24 | CC(c1ccc2sc3ccccc3c2c1)n1cc(-c2ccc(C(C)(C)C)cc2)nn1 (stereo unspecified) | 1.89 (≈ 0.778 µg/mL) | 260 | 482 | 191 | 105 | Ratio [2]: 26; Ratio [3]: 4; Ratio [4]: 55; Ratio [5]: 55; Ratio [6]: 55; Ratio [7]: 55
25 | Cc1ccc(-c2cn(C(C)c3ccc4sc5ccccc5c4c3)nn2)cc1 (stereo unspecified) | 8.48 (≈ 3.13 µg/mL) | 32 | 108 | 164 | 174 | 
26 | CC(c1ccc2sc3ccccc3c2c1)n1cc(CCc2ccccc2)nn1 (stereo unspecified) | 8.17 (≈ 3.13 µg/mL) |  | 78 | 79 | 100 | 
27 | CC(c1ccc2sc3ccccc3c2c1)n1cc(-c2ccc([N+](=O)[O-])cc2)nn1 (stereo unspecified) | 3.9 (≈ 1.56 µg/mL) | 30 | 852 | 210 | 138 | 
28 | CC(c1ccc2sc3ccccc3c2c1)n1cc(-c2ccsc2)nn1 (stereo unspecified) | 34.6 (≈ 12.5 µg/mL) |  |  |  |  | 
29 | COc1ccc2cc(-c3cn(C(C)c4ccc5sc6ccccc6c5c4)nn3)ccc2c1 (stereo unspecified) | 28.7 (≈ 12.5 µg/mL) |  |  |  |  | 
30 | CC(c1ccc2sc3ccccc3c2c1)n1cc(-c2cc3ccccc3c3ccccc23)nn1 (stereo unspecified) | 54.9 (≈ 25 µg/mL) |  |  |  |  | 
31 | CC(c1ccc2sc3ccccc3c2c1)n1cc(-c2ccc(-c3ccccc3)cc2)nn1 (stereo unspecified) | 14.5 (≈ 6.26 µg/mL) |  |  |  |  | 
32 | CC(c1ccc2sc3ccccc3c2c1)n1cc(-c2ccc(Cl)cc2Cl)nn1 (stereo unspecified) | 3.68 (≈ 1.56 µg/mL) | 477 | 400 | 162 | 150 | 
33 | CC(c1ccc2sc3ccccc3c2c1)n1cc(-c2ccc(F)cc2Cl)nn1 (stereo unspecified) | 1.91 (≈ 0.779 µg/mL) | 342 | 249 | 155 | 147 | Ratio [2]: 26; Ratio [3]: 4; Ratio [4]: 55; Ratio [5]: 55; Ratio [6]: 55; Ratio [7]: 55
34 | CC(c1ccc2sc3ccccc3c2c1)n1cc(-c2ccc(Br)cc2F)nn1 (stereo unspecified) | 3.45 (≈ 1.56 µg/mL) | 76 | 219 | 457 | 222 | 
35 | CC(c1ccc2sc3ccccc3c2c1)n1cc(-c2cc(F)ccc2F)nn1 (stereo unspecified) | 3.98 (≈ 1.56 µg/mL) | 21 | 272 | 96 | 767 | 
36 | CC(c1ccc2sc3ccccc3c2c1)n1cc(-c2cc(F)cc(F)c2Cl)nn1 (stereo unspecified) | 12.5 (≈ 5.32 µg/mL) | 46 | 507 | 116 | 120 | 
37 | CC[C@@H](CO)NCCN[C@@H](CC)CO [ETHAMBUTOL] | 7.6 (≈ 1.55 µg/mL) |  |  |  |  | 
38 | NNC(=O)c1ccncc1 [ISONIAZID] | 0.37 (≈ 0.0507 µg/mL) |  |  |  |  | 
39 | NC(=O)c1cnccn1 [PYRAZINAMIDE] | 50.1 (≈ 6.17 µg/mL) |  |  |  |  | 
